ChEMBL document CHEMBL4715736, “Identification of anticancer agents based on the thieno[2,3-b]pyridine and 1H-pyrazole molecular scaffolds” (2016)

How the values were obtained:
Format in all cases: functional
HCT-15 = experiment: Growth inhibition of human HCT-15 cells assessed as cell growth at 100 uM incubated for 48 hrs by sulforhodamine B assay relative to control; details: read-out: Activity
SK-MEL-28 = experiment: Growth inhibition of human SK-MEL-28 cells assessed as cell growth at 1 uM incubated for 48 hrs by sulforhodamine B assay relative to control; details: read-out: Activity
UACC-257 = experiment: Growth inhibition of human UACC-257 cells assessed as cell growth at 0.01 uM incubated for 48 hrs by sulforhodamine B assay relative to control; details: read-out: Activity
LOX IMVI [1] = experiment: Growth inhibition of human LOX IMVI cells assessed as cell growth at 1 uM incubated for 48 hrs by sulforhodamine B assay relative to control; details: read-out: Activity
RXF 393 [2] = experiment: Growth inhibition of human RXF 393 cells assessed as cell growth at 0.01 uM incubated for 48 hrs by sulforhodamine B assay relative to control; details: read-out: Activity
MDA-MB-435 = experiment: Growth inhibition of human MDA-MB-435 cells assessed as cell growth at 0.01 uM incubated for 48 hrs by sulforhodamine B assay relative to control; details: read-out: Activity
MCF7 [3] = experiment: Growth inhibition of human MCF7 cells assessed as cell growth at 1 uM incubated for 48 hrs by sulforhodamine B assay relative to control; details: read-out: Activity
SW-620 = experiment: Growth inhibition of human SW-620 cells assessed as cell growth at 0.1 uM incubated for 48 hrs by sulforhodamine B assay relative to control; details: read-out: Activity
UO-31 [4] = experiment: Growth inhibition of human UO-31 cells assessed as cell growth at 0.01 uM incubated for 48 hrs by sulforhodamine B assay relative to control; details: read-out: Activity
CCRF-CEM [5] = experiment: Growth inhibition of human CCRF-CEM cells assessed as cell growth at 0.01 uM incubated for 48 hrs by sulforhodamine B assay relative to control; details: read-out: Activity
In short: (§1)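 NCI Developmental Therapeutics Program NCI60 panel. Compounds that were active in the 10 µM one-dose screen went on to dose–response testing. Growth at each concentration is expressed relative to untreated control (100%). GI50 (concentration giving 50% of maximal inhibition of proliferation) and TGI (concentration giving total growth inhibition) were derived from the curves.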

NCI-H522 = experiment: Growth inhibition of human NCI-H522 cells assessed as cell growth at 0.01 uM incubated for 48 hrs by sulforhodamine B assay relative to control; details: read-out: Activity
BT-549 = experiment: Growth inhibition of human BT-549 cells assessed as cell growth at 0.01 uM incubated for 48 hrs by sulforhodamine B assay relative to control; details: read-out: Activity
IGROV-1 [6] = experiment: Growth inhibition of human IGROV-1 cells assessed as cell growth at 0.01 uM incubated for 48 hrs by sulforhodamine B assay relative to control; details: read-out: Activity
T47D = experiment: Growth inhibition of human T47D cells assessed as cell growth at 0.1 uM incubated for 48 hrs by sulforhodamine B assay relative to control; details: read-out: Activity
UACC-62 = experiment: Growth inhibition of human UACC-62 cells assessed as cell growth at 0.01 uM incubated for 48 hrs by sulforhodamine B assay relative to control; details: read-out: Activity
MCF7 [7] = experiment: Growth inhibition of human MCF7 cells incubated for 48 hrs by sulforhodamine B assay
In short: (§2)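 NCI60 panel at the NCI Developmental Therapeutics Program. Only compounds active in the 10 µM screen went to dose-response testing. GI50, the concentration giving 50% of maximal inhibition of proliferation, and TGI, the concentration giving total growth inhibition, were derived from the dose-response curves.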

SNB-75 [8] = experiment: Growth inhibition of human SNB-75 cells assessed as cell growth at 100 uM incubated for 48 hrs by sulforhodamine B assay relative to control; details: read-out: Activity
IGROV-1 [9] = experiment: Growth inhibition of human IGROV-1 cells assessed as cell growth at 1 uM incubated for 48 hrs by sulforhodamine B assay relative to control; details: read-out: Activity
HT-29 = experiment: Growth inhibition of human HT-29 cells assessed as cell growth at 100 uM incubated for 48 hrs by sulforhodamine B assay relative to control; details: read-out: Activity
MOLT-4 = experiment: Growth inhibition of human MOLT-4 cells assessed as cell growth at 100 uM incubated for 48 hrs by sulforhodamine B assay relative to control; details: read-out: Activity
SNB-75 [10] = experiment: Growth inhibition of human SNB-75 cells assessed as cell growth at 0.1 uM incubated for 48 hrs by sulforhodamine B assay relative to control; details: read-out: Activity
NCI/ADR-RES = experiment: Growth inhibition of human NCI/ADR-RES cells incubated for 48 hrs by sulforhodamine B assay; in short: as §2
RXF 393 [11] = experiment: Growth inhibition of human RXF 393 cells incubated for 48 hrs by sulforhodamine B assay
In short: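 NCI DTP 60-line human tumour panel. Dose-response curves were run only for ligands active in the initial 10 µM screen. GI50 (concentration giving 50% of maximal inhibition of proliferation) and TGI (concentration giving total growth inhibition) were derived from these curves.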

LOX IMVI [12] = experiment: Growth inhibition of human LOX IMVI cells assessed as cell growth at 0.01 uM incubated for 48 hrs by sulforhodamine B assay relative to control; details: read-out: Activity
TK-10 = experiment: Growth inhibition of human TK-10 cells assessed as cell growth at 0.1 uM incubated for 48 hrs by sulforhodamine B assay relative to control; details: read-out: Activity
UO-31 [13] = experiment: Growth inhibition of human UO-31 cells assessed as cell growth at 0.1 uM incubated for 48 hrs by sulforhodamine B assay relative to control; details: read-out: Activity
NCI-H460 = experiment: Growth inhibition of human NCI-H460 cells assessed as cell growth at 100 uM incubated for 48 hrs by sulforhodamine B assay relative to control; details: read-out: Activity
K562 = experiment: Growth inhibition of human K562 cells incubated for 48 hrs by sulforhodamine B assay; in short: as §2
Malme-3M = experiment: Growth inhibition of human Malme-3M cells incubated for 48 hrs by sulforhodamine B assay; in short: as §2
HOP-62 = experiment: Growth inhibition of human HOP-62 cells assessed as cell growth at 0.01 uM incubated for 48 hrs by sulforhodamine B assay relative to control; details: read-out: Activity
CCRF-CEM [14] = experiment: Growth inhibition of human CCRF-CEM cells assessed as cell growth at 0.1 uM incubated for 48 hrs by sulforhodamine B assay relative to control; details: read-out: Activity; in short: as §1
NCI-H226 = experiment: Growth inhibition of human NCI-H226 cells assessed as cell growth at 1 uM incubated for 48 hrs by sulforhodamine B assay relative to control; details: read-out: Activity
ACHN = experiment: Growth inhibition of human ACHN cells assessed as cell growth at 100 uM incubated for 48 hrs by sulforhodamine B assay relative to control; details: read-out: Activity
PC-3 = experiment: Growth inhibition of human PC-3 cells assessed as cell growth at 100 uM incubated for 48 hrs by sulforhodamine B assay relative to control; details: read-out: Activity
786-0 = experiment: Growth inhibition of human 786-0 cells assessed as cell growth at 100 uM incubated for 48 hrs by sulforhodamine B assay relative to control; details: read-out: Activity
[15] = read-out: LC50 (the source's name)

SMILES: Cc1cccc(NC(=O)c2sc3nc4c(cc3c2N)C(=O)CCC4)c1
- growth at 100 µM (HCT-15): 5%
- growth at 1 µM (SK-MEL-28): 47%
- growth at 0.01 µM (UACC-257): 82%
- growth at 1 µM (LOX IMVI [1]): 47%
- growth at 0.01 µM (RXF 393 [2]): 97%
- growth at 0.01 µM (MDA-MB-435): 87%
- growth at 1 µM (MCF7 [3]): 18%
- growth at 0.1 µM (SW-620): 60%
- growth at 0.01 µM (UO-31 [4]): 88%
- growth at 0.01 µM (CCRF-CEM [5]): 96%
- growth at 0.01 µM (NCI-H522): 84%
- growth at 0.01 µM (BT-549): 87%
- growth at 0.01 µM (IGROV-1 [6]): 100%
- growth at 0.1 µM (T47D): 78%
- growth at 0.01 µM (UACC-62): 94%
- GI50 (MCF7 [7]): 145 nM
- TGI (MCF7 [7]): > 100 µM
- CC50 (MCF7 [7]; [15]): > 100 µM
- growth at 100 µM (SNB-75 [8]): 1%
- growth at 1 µM (IGROV-1 [9]): 42%
- growth at 100 µM (HT-29): 3%
- growth at 100 µM (MOLT-4): 6%
- growth at 0.1 µM (SNB-75 [10]): 75%
- GI50 (NCI/ADR-RES): 230 nM
- TGI (NCI/ADR-RES): ≥ 100 µM
- CC50 (NCI/ADR-RES; [15]): > 100 µM
- GI50 (RXF 393 [11]): 167 nM
- TGI (RXF 393 [11]): ≥ 100 µM
- CC50 (RXF 393 [11]; [15]): > 100 µM
- growth at 0.01 µM (LOX IMVI [12]): 97%
- growth at 0.1 µM (TK-10): 82%
- growth at 0.1 µM (UO-31 [13]): 81%
- growth at 100 µM (NCI-H460): 7%
- GI50 (K562): 144 nM
- LC50 (concentration killing 50% of cells) (K562): > 100 µM
- TGI (K562): > 100 µM
- LC50 (Malme-3M): > 100 µM
- TGI (Malme-3M): ≥ 100 µM
- growth at 0.01 µM (HOP-62): 88%
- growth at 0.1 µM (CCRF-CEM [14]): 90%
- growth at 1 µM (NCI-H226): 57%
- growth at 100 µM (ACHN): -21%
- growth at 100 µM (PC-3): -26%
- growth at 100 µM (786-0): 2%
